A short description of series [1]: melting temperature; fluorescence melt of hairpins on a sequencing array, two-state fit, raised by 9.35 °C to match UV melts. The note with it: sodium 0.088 M. In a few lines: (§1)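 Bootstrapped two-state fits yielded melting temperature and folding enthalpy for library hairpins. Cy3 fluorescence, with annealed Cy3 and quencher oligos, was imaged on a sequenced MiSeq flow cell in 50 mM Na-HEPES pH 8.0, 25 mM NaCl in 2.5 °C steps up to 60 °C, and normalised to pre-quench Cy3 and to control constructs. Four replicates were combined by inverse variance, and fitted temperatures were raised by 9.35 °C to match UV melts.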

A short description of series [2]: folding enthalpy; higher = less favourable; fluorescence melt of hairpins on a sequencing array, two-state fit. The note with it: sodium 0.088 M. In a few lines:
as §1

The values below come from the array DNA melting data of Ke et al. (doi:10.1101/2024.01.08.574731).

Consider GTCACCGAAAGGTAAGAC ((((((....)))..))), for which the Tm in series [1] is 39 °C. Also, in series [2], the folding enthalpy was -19.6 kcal/mol.
The like results for GCCCTCGAAAGAGGGGGC ((((((....)))..))) were, in that order, 68.4 °C and -15.1 kcal/mol.
In the case of GAACACGAAAGTGACTTC ((((((....)))..))), the Tm in series [1] stood at 35.4 °C. In addition, the folding enthalpy in series [2] is -20.8 kcal/mol.
The like results for GAAGGCGGAAACGTCTTC ((((.((....)).)))) were, in that order, 53.1 °C and -45.1 kcal/mol.
Consider CGTCACGGAAACGTAACG (((.(((....))).))), for which the Tm in series [1] was 41.6 °C. Besides, in series [2], the folding enthalpy was -43.1 kcal/mol.
The like results for CGCGGAAAAACCGCG ((...........)) were, in that order, 65.7 °C and -29.7 kcal/mol.
Taken in the same sequence, the figures for CGTACGGAAACGTTCACG ((((((....)))..))) were 39 °C and -18.6 kcal/mol.
The like results for GGCAGAGGAAACCCTGCC (((((.(....).))))) were, in that order, 53.3 °C and -37.8 kcal/mol.
For GCTTTTACGAAAGTAAGC (((..(((....)))))), the Tm in series [1] was 33.2 °C. Further, the folding enthalpy in series [2] was -14.7 kcal/mol.
The like results for GATCGAACCTCGATC ((((((...)))))) were, in that order, 50.7 °C and -34.4 kcal/mol.
The like results for GCCAAGGGAAACCTTGGC (((((((....))))))) were, in that order, 68.8 °C and -37.5 kcal/mol.
Taken in the same sequence, the figures for GCACTAGAAATAGTGC ((((((....)))))) were 55.4 °C and -33.6 kcal/mol.
In the case of GAGTTGGGAAACCGACTC ((((.((....)).)))), the Tm in series [1] turned out to be 51.5 °C. Besides, the folding enthalpy in series [2] is -40.2 kcal/mol.
The like results for GGTGTGTCGAAAGACACC (((..(((....)))))) were, in that order, 47.8 °C and -10.2 kcal/mol.
Taken in the same sequence, the figures for GGAGTTGGAAACAATTCC (((.(((....))).))) were 43 °C and -29.6 kcal/mol.
The like results for GTAGGGGGAAACCCTTGC (.(.(((....))).).) were, in that order, 31.9 °C and -13.2 kcal/mol.
For the sequence GTATGTACGAAAGTATAC (((..(((....)))))), the Tm in series [1] came to 31 °C. Further, the folding enthalpy in series [2] was -11.4 kcal/mol.
Taken in the same sequence, the figures for GACATGGGAAACCATGTC (((((((....))))))) were 61.3 °C and -42.8 kcal/mol.
The like results for GAACCGCGAAAGCGTTC (((.(((....)))))) were, in that order, 44 °C and -14.2 kcal/mol.
The like results for GTGCGACGAAAGTCACAC (((.(((....))).))) were, in that order, 54.3 °C and -43.9 kcal/mol.
As for GCAGAACCGAAAGGTTGC (((..(((....)))))), the Tm in series [1] was found to be 44.5 °C. The folding enthalpy in series [2] is -17.1 kcal/mol.
The like results for GAACTGGGAAACCAGTTC (((((((....))))))) were, in that order, 61.7 °C and -40.7 kcal/mol.
Taken in the same sequence, the figures for GACGATGGAAACGTTGTC (((.(.(....).).))) were 34 °C and -22.2 kcal/mol.
GACTCGACGAAAGTCGTC (((..(((....)))))): the Tm in series [1] worked out at 31.4 °C. Besides, the folding enthalpy in series [2] was -8.01 kcal/mol.
Taken in the same sequence, the figures for ACTGAGAAATCAGT (((((....))))) were 34.8 °C and -19.8 kcal/mol.
Turning to GATATTGCGAAAGCAATC (((..(((....)))))), the Tm in series [1] came to 35.4 °C. Moreover, the folding enthalpy in series [2] is -8.38 kcal/mol.
The like results for GATCCGGCTGCGGATC ((((((....)))))) were, in that order, 61 °C and -38.4 kcal/mol.
Taken in the same sequence, the figures for GGGGTAGAAATACCCC ((((((....)))))) were 60.4 °C and -34.9 kcal/mol.
Taken in the same sequence, the figures for GCAACGGAAACGTTGC ((((((....)))))) were 68.3 °C and -32.6 kcal/mol.
For the sequence GGGTCTCGAAAGAGTCCC (((.(((....))).))), the Tm in series [1] is 53.8 °C. Further, the folding enthalpy in series [2] is -36.9 kcal/mol.
Taken in the same sequence, the figures for GAACACGAAAGTGCCTTC ((((((....)))..))) were 32.9 °C and -18.7 kcal/mol.
Taken in the same sequence, the figures for GGTAGTCGAAAGACGACC (((.(((....))).))) were 54.2 °C and -44.9 kcal/mol.
Taken in the same sequence, the figures for GCGCACGGAAACGTACGC (((.(((....))).))) were 56 °C and -44.3 kcal/mol.
As to GATCCCCAGGGGATC ((((((...)))))), in series [1], the Tm was 61.9 °C. In series [2], the folding enthalpy is -33.1 kcal/mol.
The like results for GATCTATTCTTAGATC ((((((....)))))) were, in that order, 44.8 °C and -40.9 kcal/mol.
Taken in the same sequence, the figures for GCCACCGAAAGGTCGGGC ((((((....)))..))) were 48 °C and -25.6 kcal/mol.
The like results for GCATTGCGAAAGCGAAGC ((.(.((....)).).)) were, in that order, 38.9 °C and -14.5 kcal/mol.
